Experiments:
[1] = target: T1, Adrenergic receptor beta (Rattus norvegicus) (UniProt P18090+P10608+P26255); experiment: % specific binding blocked by the compound fraction of 2.6(x10E-6) in beta adrenergic receptor from lung membranes, after serial wash; type: tissue-based
In short: (§1)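 Rat heart or lung membranes (ca. 500 or 150 μg protein) preincubated with compound 1 h at 30 °C, centrifuged, then washed five times (resuspend in buffer, 10 min at 30 °C, centrifuge). Residual specific (–)-[³H]dihydroalprenolol binding (5 nM, 20 min, 30 °C, 50 mM Tris/10 mM MgCl₂ pH 7.4; nonspecific defined with 10 μM (±)-alprenolol) compared with washed untreated membranes; percent inhibition, ≥2 experiments in triplicate.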

[2] = target: T1, Adrenergic receptor beta (Rattus norvegicus); experiment: % specific binding blocked by the compound fraction of 2.6(x10E-6) in beta adrenergic receptor from heart membranes, after serial wash; in short: as §1
[3] = target: T1, Adrenergic receptor beta (Rattus norvegicus); experiment: % specific binding blocked by the compound fraction of 5.6 (1x10E- 5) in beta adrenergic receptor from lung membranes, after serial wash; type: tissue-based; in short: as §1
[4] = target: T1, Adrenergic receptor beta (Rattus norvegicus); experiment: % specific binding blocked by the compound fraction of 2.6 (1x10E- 5) in beta adrenergic receptor from heart membranes, after serial wash; in short: as §1
[5] = target: T1, Adrenergic receptor beta (Rattus norvegicus); experiment: % specific binding blocked by the compound fraction of 2.6 (1x10E- 5) in beta adrenergic receptor from lung membranes, after serial wash; type: tissue-based; in short: as §1
[6] = target: T1, Adrenergic receptor beta (Rattus norvegicus); experiment: % specific binding blocked by the compound fraction of 5.6 (1x10E- 5) in beta adrenergic receptor from heart membranes, after serial wash; in short: as §1
[7] = target: T1, Adrenergic receptor beta (Rattus norvegicus); experiment: % specific binding blocked by the compound fraction of 5.6(x10E-6) in beta adrenergic receptor from lung membranes, after serial wash; type: tissue-based; in short: as §1
[8] = target: T1, Adrenergic receptor beta (Rattus norvegicus); experiment: % specific binding blocked by the compound fraction of 5.6(x10E-6) in beta adrenergic receptor from heart membranes, after serial wash; in short: as §1

Binding [1] [%] | Binding [2] [%] | Binding [3] [%] | Binding [4] [%] | Binding [5] [%] | Binding [6] [%] | Binding [7] [%] | Binding [8] [%] | Structure (SMILES)
68 | 26 |  |  |  |  |  |  | C=CCc1ccccc1OCC(O)CNC(C)COCC(C)OCC(C)OCC(C)N(CC(O)COc1ccccc1CC=C)CC(O)COc1ccccc1CC=C (configuration not stated)
 |  | 0 | 0 | 0 | 0 |  |  | CC(N)COCC(C)OCC(C)OCC(C)N (configuration not stated)
77 | 42.5 |  |  |  |  |  |  | C=CCc1ccccc1OCC(O)CNC(C)COCC(C)OCC(C)OCC(C)NCC(O)COc1ccccc1CC=C (configuration not stated)
14 | 3.8 |  |  |  |  | 0 | 0 | C=CCc1ccccc1OCC(O)CNC(C)COC(C)COC(C)COCC(C)N (configuration not stated)

Reference: ChEMBL document CHEMBL1122311, “beta-Adrenergic antagonists with multiple pharmacophores: persistent blockade of receptors” (J Med Chem, 1983)
